In ChEMBL document CHEMBL4732084, “Potent antiproliferative activity of bradykinin B2 receptor selective agonist FR-190997 and analogue structures thereof: A paradox resolved?” (Eur J Med Chem, 2021):

Key:
B2 bradykinin receptor = target: T1, B2 bradykinin receptor (Homo sapiens, UniProt P30411); assay: Agonist activity at bradykinin B2 receptor (unknown origin)
T1 sequence (P30411 whole entry): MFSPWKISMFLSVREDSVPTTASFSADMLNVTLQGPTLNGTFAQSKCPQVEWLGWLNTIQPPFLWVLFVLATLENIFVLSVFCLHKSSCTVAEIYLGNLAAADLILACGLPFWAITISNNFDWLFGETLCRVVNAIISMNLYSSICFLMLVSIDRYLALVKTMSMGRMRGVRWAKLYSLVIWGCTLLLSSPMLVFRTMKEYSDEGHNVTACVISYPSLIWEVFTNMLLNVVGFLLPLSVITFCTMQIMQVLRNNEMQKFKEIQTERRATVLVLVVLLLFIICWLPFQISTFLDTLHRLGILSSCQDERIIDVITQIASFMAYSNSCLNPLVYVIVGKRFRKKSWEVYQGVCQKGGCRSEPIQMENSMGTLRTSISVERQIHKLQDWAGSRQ

MCF7 = assay: Antiproliferative activity against human MCF7 cells assessed as cell viability after 24 hrs; type: functional, cell-based; settings: MCF7, 24 h
Outline: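 MCF-7 cells (ATCC) kept in DMEM with 10% FBS, 1.0 mM pyruvate, 2 mM L-glutamine and penicillin at 37 °C, 5% CO2. Cells grown to 60–70% confluence, then given fresh medium and compound (DMSO stock diluted in medium) at 0–200 μM for 24 h with serum. Surviving cells counted manually. IC50 from a non-linear fit of % living cells vs log concentration. Triplicate, mean ± SD.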

MDA-MB-231 = assay: Antiproliferative activity against human MDA-MB-231 cells assessed as cell viability after 24 hrs; type: functional, cell-based; settings: MDA-MB-231, 24 h

Row | Structure (SMILES) | IC50 (B2 bradykinin receptor) | IC50 (MCF7) | IC50 (MDA-MB-231)
1 | COc1nc2c(OCc3c(Cl)ccc(N(C)C(=O)CNC(=O)/C=C/c4ccc(NC(C)=O)nc4)c3Cl)cccc2n1Cc1ccccn1 | 0.00068 µM |  | 
2 | CNC(=O)c1ccc(/C=C/C(=O)O)cc1 |  | 2.12 µM | 86 µM
3 | Cc1cc(OCc2ccccn2)c2cccc(O)c2n1 |  | 0.16 µM | 450 µM
4 | CC1=C(/C=C/C(C)=C/C=C/C(C)=C/C(=O)NCC(=O)N(C)c2ccc(Cl)c(COc3cccc4c(OCc5ccccn5)cc(C)nc34)c2Cl)C(C)(C)CCC1 |  | 65 µM | 193 µM
5 | COc1cc(/C=C/C(=O)NCC(=O)N(C)c2ccc(Cl)c(COc3cccc4c(OCc5ccccn5)cc(C)nc34)c2Cl)ccc1O |  | 0.33 µM | 5.9 µM
6 | CN(C(=O)CN1C(=O)c2ccccc2C1=O)c1ccc(Cl)c(CO)c1Cl |  | 53 µM | 0.78 µM
7 | Cc1cc(OCc2ccccn2)c2cccc(N)c2n1 |  | 0.86 µM | 22 µM
8 | CNC(=O)c1ccc(/C=C/C(=O)NCc2cn(-c3ccc(Cl)c(CNc4cccc5c(OCc6ccccn6)cc(C)nc45)c3Cl)nn2)cc1 |  | 0.73 µM | 0.43 µM
9 | CC1=C(/C=C/C(C)=C/C=C/C(C)=C/C(=O)NCC(=O)N(C)c2ccc(Cl)c(CNc3cccc4c(OCc5ccccn5)cc(C)nc34)c2Cl)C(C)(C)CCC1 |  | 64 µM | 0.005 µM
10 | O=C1c2ccccc2C(=O)N1Cc1cn(-c2ccc(Cl)c(CO)c2Cl)nn1 |  | 0.07 µM | 520 µM
11 | Cc1cc(OCc2ccccn2)c2cccc(OCc3cccc(Oc4ccccc4)c3)c2n1 |  | 407 µM | 6.97 µM
12 | CNC(=O)c1ccc(/C=C/C(=O)NCC(=O)N(C)c2ccc(Cl)c(CNc3cccc4c(OCc5ccccn5)cc(C)nc34)c2Cl)cc1 |  | 1.21 µM | 5.94e-05 µM
13 | CNC(=O)c1ccc(/C=C/C(=O)NCc2cn(-c3ccc(Cl)c(COc4cccc5c(OCc6ccccn6)cc(C)nc45)c3Cl)nn2)cc1 |  | 91 µM | 200 µM
14 | CNC(=O)c1ccc(/C=C/C(=O)NCC(=O)N(C)c2ccc(Cl)c(CO)c2Cl)cc1 |  | 0.93 µM | 650 µM
15 | CNC(=O)c1ccc(/C=C/C(=O)NCC(=O)N(C)c2ccc(Cl)c(COc3cccc4c(OCc5ccccn5)cc(C)nc34)c2Cl)cc1 |  | 2.14 µM | 0.08 µM
16 | Cc1nc(NC(=O)N2CCC[C@H]2C(N)=O)sc1-c1ccnc(C(C)(C)C(F)(F)F)c1 [ALPELISIB] |  |  | 62.9 µM
17 | CC(C)C[C@H](NC(=O)[C@H](Cc1ccccc1)NC(=O)c1cnccn1)B(O)O [BORTEZOMIB] |  |  | 0.003 µM
18 | O=P1(N(CCCl)CCCl)NCCCO1 (stereo unspecified) [CYCLOPHOSPHAMIDE ANHYDROUS] |  |  | 196 µM

Row | Structure (SMILES) | IC50 (B2 bradykinin receptor) | IC50 (MCF7) | IC50 (MDA-MB-231)
19 | CC(=O)O[C@@]12CO[C@@H]1C[C@H](O)[C@@]1(C)C(=O)[C@H](O)C3=C(C)[C@@H](OC(=O)[C@H](O)[C@@H](NC(=O)OC(C)(C)C)c4ccccc4)C[C@@](O)([C@@H](OC(=O)c4ccccc4)[C@H]21)C3(C)C [DOCETAXEL ANHYDROUS] |  |  | 0.01 µM
20 | COc1cccc2c1C(=O)c1c(O)c3c(c(O)c1C2=O)C[C@@](O)(C(=O)CO)C[C@@H]3O[C@H]1C[C@H](N)[C@H](O)[C@H](C)O1 [DOXORUBICIN] |  |  | 0.1 µM
21 | COc1cccc2c1C(=O)c1c(O)c3c(c(O)c1C2=O)C[C@@](O)(C(=O)CO)C[C@@H]3O[C@H]1C[C@H](N)[C@@H](O)[C@H](C)O1 [EPIRUBICIN] |  |  | 0.15 µM
22 | COc1cc(/C=C/C(=O)O)ccc1O [FERULATE] |  | 0.36 µM | 15 µM
23 | O=c1[nH]cc(F)c(=O)[nH]1 [FLUOROURACIL] |  |  | 66.6 µM
24 | CC(=O)Nc1ccc(/C=C/C(=O)NCC(=O)N(C)c2ccc(Cl)c(COc3cccc4ccc(C)nc34)c2Cl)cn1 [FR-173657] |  |  | 20 µM
25 | C[C@]12CC[C@@H]3c4ccc(O)cc4C[C@@H](CCCCCCCCC[S+]([O-])CCCC(F)(F)C(F)(F)F)[C@H]3[C@@H]1CC[C@@H]2O (stereo partly specified) [FULVESTRANT] |  |  | 196 µM
26 | Nc1ccn([C@@H]2O[C@H](CO)[C@@H](O)C2(F)F)c(=O)n1 [GEMCITABINE] |  |  | 2.1 µM
27 | CS(=O)(=O)CCNCc1ccc(-c2ccc3ncnc(Nc4ccc(OCc5cccc(F)c5)c(Cl)c4)c3c2)o1 [LAPATINIB] |  |  | 10.6 µM
28 | O=C(c1cc(Cc2n[nH]c(=O)c3ccccc23)ccc1F)N1CCN(C(=O)C2CC2)CC1 [OLAPARIB] |  |  | 62.5 µM
29 | CC(=O)O[C@H]1C(=O)[C@@]2(C)[C@H]([C@H](OC(=O)c3ccccc3)[C@]3(O)C[C@H](OC(=O)[C@H](O)[C@@H](NC(=O)c4ccccc4)c4ccccc4)C(C)=C1C3(C)C)[C@]1(OC(C)=O)CO[C@@H]1C[C@@H]2O [PACLITAXEL] |  |  | 0.9 µM
30 | CC(=O)c1c(C)c2cnc(Nc3ccc(N4CCNCC4)cn3)nc2n(C2CCCC2)c1=O [PALBOCICLIB] |  |  | 14.6 µM
31 | CN(C)C(=O)c1cc2cnc(Nc3ccc(N4CCNCC4)cn3)nc2n1C1CCCC1 [RIBOCICLIB] |  |  | 27.3 µM
32 | CO[C@H]1C[C@@H]2CC[C@@H](C)[C@@](O)(O2)C(=O)C(=O)N2CCCC[C@H]2C(=O)O[C@H]([C@H](C)C[C@@H]2CC[C@@H](O)[C@H](OC)C2)CC(=O)[C@H](C)/C=C(\C)[C@@H](O)[C@@H](OC)C(=O)[C@H](C)C[C@H](C)/C=C/C=C/C=C/1C [SIROLIMUS] |  |  | 0.9 µM
33 | CC/C(=C(\c1ccccc1)c1ccc(OCCN(C)C)cc1)c1ccccc1 [TAMOXIFEN] |  |  | 69.7 µM
34 | CC1=C(/C=C/C(C)=C/C=C/C(C)=C/C(=O)O)C(C)(C)CCC1 [TRETINOIN] |  | 6.14 µM | 16 µM
35 | CC[C@]1(O)C[C@@H]2CN(CCc3c([nH]c4ccccc34)[C@@](C(=O)OC)(c3cc4c(cc3OC)N(C)[C@H]3[C@@](O)(C(=O)OC)[C@H](OC(C)=O)[C@]5(CC)C=CCN6CC[C@]43[C@@H]65)C2)C1 [VINBLASTINE] |  |  | 0.024 µM
